Activity calls are given as the source filed them. No cut-off for these calls is given here.
Experiments:
[1] = Stability of the compound in simulated intestinal fluid assessed as compound remaining after 2 hrs by LC-MS analysis; type: physicochemical; settings: read-out: Stability
In short: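 Simulated intestinal fluid (phosphate, NaOH, pancreatin, pH 6) at 37 °C, compound at 10 μM, 500 rpm. Samples at 0-120 min MeCN-quenched; LC-MS as % remaining versus initial.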

[2] = Dissociation constant, pKa of the compound by NMR spectrometric analysis; type: physicochemical
[3] = Cmax in plasma of urinary tract infection C3H/HeN mouse model at 50 mg/kg, iv administered as single dose measured after 6 hrs by LC-MS analysis; type: ADME, organism-based; parameters: dose 50 mg/kg, route intravenous
In short: (§1)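 Female C3H/HeN mice (19-25 g) dosed once iv at 50 mg/kg in 100 μL PBS via tail vein. Blood and urine (10 μL) sampled at 6 min, 30 min, 1, 2, 4, 6, 8 and 24 h. Proteins precipitated with methanol, centrifuged, and supernatant quantified by LC-MS.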

[4] = Thermodynamic solubility of the compound at pH 6.5 after 24 hrs by LC-MS analysis; type: physicochemical; settings: buffer, read-out: Therm_solubility
In short: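 1 mg solid in 250 μL 50 mM phosphate pH 6.5, sonicated 15 min, shaken 2 h at 25 °C, left 24 h. pH measured, then filtered and diluted; concentration determined by LC-MS.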

[5] = biological target: T1, CD209 antigen (Homo sapiens) (UniProt Q9NNX6); experiment: Binding affinity to Fc-IgG-tagged DC-SIGN carbohydrate recognizing domain at 1 mM
T1 sequence (whole entry): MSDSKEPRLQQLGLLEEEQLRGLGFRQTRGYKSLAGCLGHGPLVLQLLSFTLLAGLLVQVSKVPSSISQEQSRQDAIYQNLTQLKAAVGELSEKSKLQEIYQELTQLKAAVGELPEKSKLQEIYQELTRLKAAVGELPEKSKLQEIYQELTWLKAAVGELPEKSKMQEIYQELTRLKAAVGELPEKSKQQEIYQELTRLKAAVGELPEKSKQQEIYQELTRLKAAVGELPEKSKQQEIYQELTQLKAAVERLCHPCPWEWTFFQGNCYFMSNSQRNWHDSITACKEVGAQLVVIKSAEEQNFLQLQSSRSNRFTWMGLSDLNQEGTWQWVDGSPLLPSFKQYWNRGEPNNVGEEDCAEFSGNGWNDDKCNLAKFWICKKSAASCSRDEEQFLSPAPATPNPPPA
In short: (§2)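 FimH-CRD (10 μg/mL), DC-SIGN-CRD-Fc (2.5 μg/mL) or MBP (10 μg/mL) coated overnight at 4 °C in 20 mM HEPES pH 7.4, 150 mM NaCl, 10 mM CaCl2. Competition against streptavidin-peroxidase TM-PAA polymer as in the FimH ELISA, test compounds at 1 mM. D-mannose at 50 mM as positive control.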

[6] = Stability of the compound in simulated gastrointestinal fluid assessed as compound remaining after 2 hrs by LC-MS analysis; type: physicochemical; settings: read-out: Stability
[7] = Permeability of the compound assessed as membrane retention by PAMPA method; type: ADME
In short: (§3)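 PAMPA with GIT-0 lipid, donor analyte 50 μM at pH 5.0, 6.2 and 7.4 in quadruplicate, 16 h undisturbed incubation. Donor and acceptor quantified by UV and LC-MS.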

Escherichia coli [8] = experiment: Antibacterial activity against Escherichia coli […] infected in urinary tract infection C3H/HeN mouse model assessed as reduction in bacterial count in kidney of mouse at 50 mg/kg, iv administered as single dose 1 hr before infection and measured after 3 hrs post infection
[9] = AUC (0 to 24 hrs) in urine of urinary tract infection C3H/HeN mouse model at 50 mg/kg, iv administered as single dose measured after 6 hrs by LC-MS analysis; type: ADME, organism-based; parameters: time < 24 hr, dose 50 mg/kg, route intravenous; in short: as §1
Escherichia coli [10] = experiment: Antibacterial activity against Escherichia coli […] infected in urinary tract infection C3H/HeN mouse model assessed as log reduction in bacterial count in kidney of mouse at 50 mg/kg, iv administered as single dose 1 hr before infection and measured after 3 hrs post infection; type: functional, organism-based; parameters: dose 50 mg/kg
In short: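 Female C3H/HeN mice given antagonist iv (100 μL PBS, tail vein) or po as suspension, then infected. Infection: isoflurane anaesthesia, bladder emptied, 50 μL UTI89 at about 10^9-10^10 CFU/mL via transurethral catheter. Six mice per group, killed 3 h post-inoculation. Kidneys plated on EMB agar. Reduction taken against the 3 h untreated control mean; Mann-Whitney test.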

[11] = Permeability coefficient, log Pe of the compound by PAMPA method; type: ADME; in short: as §3
Escherichia coli [12] = experiment: Antibacterial activity against Escherichia coli […] infected in urinary tract infection C3H/HeN mouse model assessed as log reduction in bacterial CFU in urine of mouse at 50 mg/kg, po administered as single dose 1 hr before infection and measured after 3 hrs post infection; type: functional; settings: route intravenous, in the assay text read “iv administered” for “po administered”
[13] = Lipophilicity, log D at pH 7.4 by miniatured shake flask method; type: physicochemical; settings: buffer
In short: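 Octanol-saturated 0.1 M phosphate pH 7.4 containing analyte at 1 μM, overlaid with octanol at two volume ratios, three wells each. Shaken 2 h at 25 °C, then centrifuged; aqueous phase measured by LC-MS. log D computed from depletion. Accepted when the ratio means agree within 0.1.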

Liver = experiment: Metabolic stability of the compound in mouse liver microsomes assessed as Cyp 450-mediated degradation at 2 uM after 30 mins by LC-MS analysis in presence of NADPH; settings: 0.5 h
[14] = AUC (0 to 24 hrs) in urine of urinary tract infection C3H/HeN mouse model at 50 mg/kg, po administered as single dose measured after 6 hrs by LC-MS analysis; type: ADME, organism-based; parameters: time < 24 hr, dose 50 mg/kg, route oral
In short: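 Female C3H/HeN mice (19-25 g) gavaged once at 50 mg/kg. Compound dissolved in DMSO and diluted in 1% Tween-80/PBS as a suspension, or given in 200 μL PBS. Blood and urine sampled at 6 min to 24 h, methanol-precipitated, and analysed by LC-MS. For the prodrug, both parent and carboxylate metabolite were measured.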

[15] = biological target: Mannose-binding protein C (Homo sapiens) (UniProt P11226); experiment: Binding affinity to MBP at 1 mM; in short: as §2
Chain of Mannose-binding protein C (Homo sapiens) (P11226 whole entry): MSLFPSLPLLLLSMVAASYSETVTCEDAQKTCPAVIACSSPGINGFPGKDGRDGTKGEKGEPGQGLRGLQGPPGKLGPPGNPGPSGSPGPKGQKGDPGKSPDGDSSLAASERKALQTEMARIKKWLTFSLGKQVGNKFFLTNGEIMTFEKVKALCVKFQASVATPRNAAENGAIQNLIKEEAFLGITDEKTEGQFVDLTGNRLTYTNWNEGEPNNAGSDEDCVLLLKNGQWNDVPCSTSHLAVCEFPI

[16] = Cmax in urine of urinary tract infection C3H/HeN mouse model at 50 mg/kg, iv administered as single dose measured after 6 hrs by LC-MS analysis; type: ADME, organism-based; parameters: dose 50 mg/kg, route intravenous; in short: as §1
Escherichia coli [17] = experiment: Antibacterial activity against Escherichia coli […] infected in urinary tract infection C3H/HeN mouse model assessed as log reduction in bacterial CFU in bladder of mouse at 50 mg/kg, po administered as single dose 1 hr before infection and measured after 3 hrs post infection; type: functional; settings: route intravenous, in the assay text read “iv administered” for “po administered”
[18] = AUC (0 to 24 hrs) in plasma of urinary tract infection C3H/HeN mouse model at 50 mg/kg, iv administered as single dose measured after 6 hrs by LC-MS analysis; type: ADME, organism-based; parameters: time < 24 hr, dose 50 mg/kg, route intravenous; in short: as §1

Question: What does the source list for `O=C([O-])c1ccc(-c2ccc(O[C@H]3O[C@H](CO)[C@@H](O)[C@H](O)[C@@H]3O)c(Cl)c2)cc1.[Na+]`?
Answer: remaining at 2 h [1]: 80%; pKa [2]: 3.98; Cmax [3]: 39.4 µg/mL; solubility thermodynamic at 24 h [4]: > 3000 µg/mL; Activity [5]: inactive; remaining at 2 h [6]: 80%; permeability [7]: 3.5%; Activity (Escherichia coli [8]): Active; AUC(0-t) at 24 h [9]: 210000 ng·h/mL; Activity (Escherichia coli [10]): Active; permeability [11]: impermeable; FC (Escherichia coli [12]): 2; logD [13]: -0.77; Stability (Liver): Stable; AUC(0-t) at 24 h [14]: 2700 ng·h/mL; Activity [15]: inactive; Cmax [16]: 588 µg/mL; FC (Escherichia coli [17]): 4; AUC(0-t) at 24 h [18]: 20800 ng·h/mL

From ChEMBL document CHEMBL1799951, “FimH antagonists for the oral treatment of urinary tract infections: from design and synthesis to in vitro and in vivo evaluation” (J Med Chem, 2010)
